Laboratory results reported in ChEMBL document CHEMBL4627348, “Synthesis of (1,3,4-thiadiazol-2-yl)-acrylamide derivatives as potential antitumor agents against acute leukemia cells” (Bioorg Med Chem Lett, 2020).

How the values were obtained:
HL-60 [1] = test: Antiproliferative activity against human HL60 cells assessed as growth inhibition at 20 uM after 48 hrs by CCK-8 assay relative to control; format: functional; details: HL-60, 48 h, read-out: GI
Outline: (§1)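 Single-dose screen at 20 μM in RS4;11 (human ALL), HL-60 (human promyelocytic leukemia) and HEK293T (normal-cell model). Cells exposed 48 h, viability read by CCK-8, growth inhibition ratio expressed relative to control.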

RS4-11 [2] = test: Antiproliferative activity against human RS4:11 cells assessed as growth inhibition at 20 uM after 48 hrs by CCK-8 assay relative to control; format: functional; details: RS4-11, 48 h, read-out: GI; outline: as §1
HEK-293T [3] = test: (§2) Cytotoxicity against HEK293T cells assessed as growth inhibition at 20 uM after 48 hrs by CCK8 assay relative to control; format: cell-based; details: human, hek-293t, 48 h, 20 µM; outline: as §1
RS4-11 [4] = test: Antiproliferative activity against human RS4:11 cells assessed as growth inhibition after 48 hrs by CCK-8 assay; format: functional, cell-based; details: RS4-11, 48 h
HL-60 [5] = test: Antiproliferative activity against human HL60 cells assessed as growth inhibition after 48 hrs by CCK-8 assay; format: functional, cell-based; details: HL-60, 48 h
HEK-293T [6] = test: Cytotoxicity against human HEK293T cells assessed as growth inhibition after 48 hrs by CCK8 assay; format: cell-based
[7] = as §2; format: cell-based, HEK-293T; details: human, HEK293T cells; read-out: GI; outline: as §1

SMILES	inhibition of growth at 20 µM (HL-60 [1]) [%]	inhibition of growth at 20 µM (RS4-11 [2]) [%]	growth inhibition (GI) (HEK-293T [3])	IC50 (RS4-11 [4]) [µM]	IC50 (HL-60 [5]) [µM]	IC50 (HEK-293T [6]) [µM]	inhibition at 48 h, 20 µM [7] [%]
COc1ccc(-c2nnc(NC(=O)/C(C#N)=C/c3cccc(OS(=O)(=O)c4ccc(C)cc4)c3)s2)cc1	73	79	Non-Toxic	–	–	–	–
N#C/C(=C\c1ccccc1OS(=O)(=O)c1ccccc1[N+](=O)[O-])C(=O)Nc1nnc(Cc2cccc3ccccc23)s1	23	66	Non-Toxic	–	–	–	–
N#C/C(=C\c1ccccc1OS(=O)(=O)c1ccccc1[N+](=O)[O-])C(=O)Nc1nnc(Cc2cccc(F)c2)s1	23	68	Non-Toxic	–	–	–	–
COc1ccccc1-c1nnc(NC(=O)/C(C#N)=C/c2cccc(OS(=O)(=O)c3ccc(C)cc3)c2)s1	73	41	Non-Toxic	–	–	–	–
N#C/C(=C\c1ccccc1OS(=O)(=O)c1ccc([N+](=O)[O-])cc1)C(=O)Nc1nnc(Cc2cccc(F)c2)s1	18	65	Non-Toxic	–	–	–	–
N#C/C(=C\c1ccccc1OS(=O)(=O)c1ccc(C(F)(F)F)cc1)C(=O)Nc1nnc(-c2cccs2)s1	55	58	–	10.5	17.5	12.3	57
COc1ccc(Cc2nnc(NC(=O)/C(C#N)=C/c3ccccc3OS(=O)(=O)c3ccc([N+](=O)[O-])cc3)s2)cc1	51	70	–	3.67	10.9	> 50	17
COc1ccc(S(=O)(=O)Oc2ccccc2/C=C(\C#N)C(=O)Nc2nnc(Cc3cccc4ccccc34)s2)cc1	98	78	–	1.36	4.7	> 50	29
COc1ccc(S(=O)(=O)Oc2ccccc2/C=C(\C#N)C(=O)Nc2nnc(Cc3cccc(F)c3)s2)cc1	100	74	–	1.21	3.88	> 50	29
N#C/C(=C\c1ccccc1OS(=O)(=O)c1ccc([N+](=O)[O-])cc1)C(=O)Nc1nnc(Cc2ccccc2)s1	20	57	Non-Toxic	–	–	–	–
Cc1ccc(S(=O)(=O)Oc2ccccc2/C=C(\C#N)C(=O)Nc2nnc(C)s2)cc1	78	33	–	> 20	11.5	> 20	35
Cc1ccc(S(=O)(=O)Oc2cccc(/C=C(\C#N)C(=O)Nc3nnc(C)s3)c2)cc1	71	28	–	> 20	5.78	> 50	27
N#C/C(=C\c1ccccc1OS(=O)(=O)c1ccc(F)cc1)C(=O)Nc1nnc(Cc2ccc(F)cc2)s1	13	59	Non-Toxic	–	–	–	–
Cc1ccc(S(=O)(=O)Oc2cccc(/C=C(\C#N)C(=O)Nc3nnc(-c4cccs4)s3)c2)cc1	62	25	–	> 20	8.75	> 20	43
